In ChEMBL document CHEMBL1140735, “Structure-activity relationships of C6-uridine derivatives targeting plasmodia orotidine monophosphate decarboxylase” (J Med Chem, 2008):

What was measured:
[1] = Inhibition of Plasmodium vivax ODCase
In short: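 Calorimetric assay of P. vivax ODCase: enzyme (50 or 70 nM) was mixed with inhibitor (40–250 µM) in 50 mM Tris with 1 mM DTT, and activity was started by a single OMP injection to a final 12 µM. Competitive Ki was determined. For time-dependent inactivation, 50 µM enzyme was incubated at 25 °C in Tris pH 8.0 with 37.5–75 mM inhibitor for 1–48 h, then diluted 1000-fold and assayed.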

[2] = Stability assessed as half life of hydrolysis; assay type: physicochemical
CHO = assay: Cytotoxicity against CHO cells; assay type: cell-based; settings: Cricetulus griseus
In short: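 CHO cells in RPMI 1640 with 10% fetal calf serum, 25 mM HEPES and gentamicin were grown to 50% confluency. Compounds from 10 mg/mL DMSO stocks were added as a serial dilution series, with DMSO-only controls. After 48 h, MTT was added for 1 h and formazan dissolved in DMSO. Absorbance at 650 nm; IC50 by nonlinear regression of dose–response.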

Plasmodium falciparum [3] = assay: Antimalarial activity against Plasmodium falciparum 3D7; assay type: functional, organism-based
In short: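 Parasites grown in human O+ erythrocytes in RPMI 1640 with 10% human serum and 50 µM hypoxanthine. Compounds from 10 mg/mL DMSO stocks were serially 2-fold diluted and added to culture at 2% hematocrit and 2% parasitemia. Incubation was 48 h at 37 °C under 95% N2/3% CO2/2% O2.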

[4] = Inhibition of Plasmodium falciparum ODCase
Plasmodium falciparum [5] = tested on: Plasmodium falciparum
[6] = tested on: Methanothermobacter thermautotrophicus
[7] = Inhibition of Methanobacterium thermoautotrophicum ODCase; parameters: species or system Methanothermobacter thermautotrophicus

SMILES | IC50 (Plasmodium falciparum [3]) [µM] | IC50 (CHO) [µM] | further results
N#Cc1cc(=O)[nH]c(=O)n1[C@@H]1O[C@H](COP(=O)(O)O)[C@@H](O)[C@H]1O |  |  | Ki [1]: 62 µM; half-life [2]: 5 h
Nc1cc(=O)[nH]c(=O)n1[C@@H]1O[C@H](CO)[C@@H](O)[C@H]1O | > 1500 | > 1500 | 
O=c1cc(I)n([C@@H]2O[C@H](CO)[C@@H](O)[C@H]2O)c(=O)[nH]1 | 6.2 | 366 | 
CNc1cc(=O)[nH]c(=O)n1[C@@H]1O[C@H](CO)[C@@H](O)[C@H]1O | 28.5 | 71.9 | 
Cc1cc(=O)[nH]c(=O)n1[C@@H]1O[C@H](CO)[C@@H](O)[C@H]1O | 530 | > 1160 | 
[N-]=[N+]=Nc1cc(=O)[nH]c(=O)n1[C@@H]1O[C@H](COP(=O)(O)O)[C@@H](O)[C@H]1O |  |  | Ki [4]: 2 µM; KI (Plasmodium falciparum [5]): 7.3 µM; Kinact (Plasmodium falciparum [5]): 0.35 h⁻¹; KI [6]: 0.63 µM; Kinact [6]: 61.2 h⁻¹; Ki [7]: 0.19 µM
Cc1cc(=O)[nH]c(=O)n1[C@@H]1O[C@H](COP(=O)(O)O)[C@@H](O)[C@H]1O |  |  | Ki [4]: 34.1 µM; Ki [1]: 22.4 µM

Continued, in another order:

IC50 (Plasmodium falciparum [3]) [µM] | SMILES | IC50 (CHO) [µM] | further results
446 | N#Cc1cc(=O)[nH]c(=O)n1[C@@H]1O[C@H](CO)[C@@H](O)[C@H]1O | > 1500 | 
31.7 | CN(C)c1cc(=O)[nH]c(=O)n1[C@@H]1O[C@H](CO)[C@@H](O)[C@H]1O | 68.3 | 
1230 | [N-]=[N+]=Nc1cc(=O)[nH]c(=O)n1[C@@H]1O[C@H](CO)[C@@H](O)[C@H]1O | > 1500 | 
